SR-BI uptake up: enhances SR-BI lipid uptake from DiI-HDL. 320,000 tested, 0.096% active. AID 504775. CHO ldlA[mSR-BI] cells, DiI-HDL uptake fluorescence, 3 h; 100 = double the neutral-control signal. activation, % at 12.5 µM;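 active = mean replicate activation of at least 60% and every replicate at or above 60%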;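 note: 0% = median plate neutral-control signal and 100% = twice that signal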
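system = CHO ldlA[mSR-BI] cells, LDL receptor-null, SR-BI overexpressing | medium = Ham's F12 with 0.5% BSA, HEPES 25 mM, pH 7.4 | probe or stimulus = DiI-HDL 10 µg/mL | compound dosing = single-point compound dose | incubation = compound exposure 3 h, 37 °C | technique = DiI fluorescence, bottom read | read-out = cell-associated DiI fluorescence as measure of HDL uptake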
SR-BI DiI inh: mouse SR-BI HDL lipid transfer inhibition. Q61009. ldlA[mSR-BI] CHO cells, DiI-HDL uptake fluorescence, 3 h. inhibition, % at 12.5 µM. 320,000 tested, 0.96% active;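 active = mean replicate inhibition of at least 70% and a set share of replicates each scoring 70 or more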;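 note: 0% = median of neutral control wells and 100% = median of positive control wells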
Target sequence (Q61009 whole entry, looked up): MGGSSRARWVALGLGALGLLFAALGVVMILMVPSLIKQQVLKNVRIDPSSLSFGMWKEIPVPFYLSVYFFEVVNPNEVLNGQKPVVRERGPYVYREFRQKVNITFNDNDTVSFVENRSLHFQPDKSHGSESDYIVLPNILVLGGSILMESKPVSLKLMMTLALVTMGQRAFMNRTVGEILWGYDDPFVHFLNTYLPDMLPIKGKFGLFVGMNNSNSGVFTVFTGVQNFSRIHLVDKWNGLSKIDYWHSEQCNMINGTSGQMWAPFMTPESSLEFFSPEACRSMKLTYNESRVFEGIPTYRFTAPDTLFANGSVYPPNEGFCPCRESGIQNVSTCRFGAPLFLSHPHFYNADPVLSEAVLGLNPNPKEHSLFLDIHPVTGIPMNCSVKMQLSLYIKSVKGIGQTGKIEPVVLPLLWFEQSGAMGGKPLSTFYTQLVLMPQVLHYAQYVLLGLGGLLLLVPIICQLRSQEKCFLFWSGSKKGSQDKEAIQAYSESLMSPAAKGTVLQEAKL
ARNT TACC3 PPI: disruptors of human ARNT/TACC3 interaction | AlphaScreen His-ARNT PAS-B/GST-TACC3 binding, luminescence; TACC3 fragment carries E629A point mutation | inhibition, % at 9.99 µM | 390,000 tested, 0.66% active | AID 623870;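 active = mean inhibition of replicates at least 50% and at least half of replicates each reaching 50%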;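 note: 0% = complete ARNT plus TACC3 wells and 100% = ARNT alone without TACC3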
CAL PDZ FP-1: blocks peptide binding to the human CAL PDZ domain. inhibition, % at 24.9 µM. purified CAL PDZ, TMR-peptide fluorescence polarization, 1 h. 300,000 tested, 0.92% active. AID 602252;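 active = mean inhibition of at least 30% with at least half of replicates also reaching 30%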;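 note: 0% = DMSO neutral control and 100% = excess unlabeled competitor peptide PRC23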
CAL PDZ FP-2: inhibitors of human CAL PDZ peptide binding. purified CAL PDZ, TMR-peptide fluorescence polarization, 1 h. inhibition, % at 20 µM. 330,000 tested, 0.02% active. AID 504414;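 active = highest replicate inhibition of at least 40%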;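 note: plate controls were DMSO neutral control wells for no effect and unlabeled competitor peptide control wells for full effect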
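material = purified tagged CAL PDZ domain construct (CerCALP) | compound dosing = 20 µM, one dose | times = 1 h at RT | measured by = fluorescence polarization from S- and P-plane intensities, G-factor corrected | read-out = inhibition from polarization loss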
miR122 inh: blocks miR-122 activity in Huh7 sensor cells. Huh7 miR-122 Renilla luciferase sensor, 48 h; neutral wells = 0, positive control = 100. activation (reporter increase), % at 12.5 µM. 340,000 tested, 0.3% active. AID 602342;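 active = mean replicate activation score at least 90 and every replicate individually at or above 90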;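 note: higher luciferase means less miR-122 activity so hits act as miR-122 inhibitors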
ARNT Alpha ctr-1: AlphaScreen artifact in ARNT/TACC3 counter-screen; shares compounds with ARNT TACC3 PPI; His-ARNT PASB-GST AlphaScreen artifact counter-screen, luminescence; AC50, µM (titrated, usually from 68 µM), for inactives: at the top dose activity change, negative = signal decrease; 1,200 tested, 50% active;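 active = every separate test run was called active for a drop in luminescence, with AC50 within twice the top valid dose, actives reach about 71 µM in these data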
ARNT Alpha ctr-2: AlphaScreen artifact flagged for ARNT-TACC3 inhibitors | 45 tested, 70% active | AID 720564 | Dual-tagged His-ARNT PASB-GST AlphaScreen artifact counter-screen | shares compounds with ARNT TACC3 PPI | AC50, µM;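 active = luminescence drop, with half-maximal potency fitted within twice the sample's top valid dose, cut at about 70 µM in these data; inactive = the rest, including signal moving the wrong way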
Starred values were filed as active, the others as inactive; [ ] = dose if it differs, or a comment. Shown are actives, neighbours in structure and some others; about 2.1% of the full set was active somewhere.

`O=C(Nc1cccc(F)c1)N1C[C@H]2[C@@H](c3ccccc31)[C@@H](CO)N2C(=O)c1ccccn1` gave ARNT TACC3 PPI 0 and miR122 inh 42[16.7 µM].
`O=C(Nc1nnc(-c2ccc(F)cc2)o1)c1ccco1` gave SR-BI uptake up 27, SR-BI DiI inh -27, ARNT TACC3 PPI 42*, CAL PDZ FP-2 0, miR122 inh 1 and ARNT Alpha ctr-1 -25%.
`CC1CCCN(S(=O)(=O)c2ccc(C(=O)Nc3nnc(C4CC4)o3)cc2)C1` (stereo not drawn) gave SR-BI uptake up -1, SR-BI DiI inh 1, ARNT TACC3 PPI 51*, CAL PDZ FP-1 -2, CAL PDZ FP-2 -2, miR122 inh -2 and ARNT Alpha ctr-1 65µM*.
Screening Cc1c(C(=O)N(C)C)sc2nc(-c3ccccn3)[nH]c(=O)c12 returned SR-BI uptake up 27, SR-BI DiI inh -27, ARNT TACC3 PPI 72*, CAL PDZ FP-1 0, CAL PDZ FP-2 0, miR122 inh -2, ARNT Alpha ctr-1 23µM* and ARNT Alpha ctr-2 15*.
Screening COc1ccc(NC(=O)Nc2ccc3c(c2)C(=O)N([C@H](C)CO)C[C@@H](C)[C@@H](CN(C)C(=O)CCC(F)(F)F)OCCCC[C@H](C)O3)cc1 returned ARNT TACC3 PPI active, miR122 inh 36[16.7 µM] and ARNT Alpha ctr-1 -17%[42 µM].
`C[C@H](CO)N1C[C@H](C)[C@H](CN(C)C(=O)Nc2cccc3ccccc23)OCCCC[C@H](C)Oc2ccc(NC(=O)CCCN(C)C)cc2C1=O` gave ARNT TACC3 PPI 59*, miR122 inh -5[16.7 µM] and ARNT Alpha ctr-1 -23%[38 µM].
CCOc1ccc(NC(=O)CN(C)C(=O)c2ccc(N3CCOCC3)c([N+](=O)[O-])c2)cc1OCC was read as SR-BI uptake up -51, SR-BI DiI inh 51, ARNT TACC3 PPI -4, CAL PDZ FP-1 0, CAL PDZ FP-2 -4 and miR122 inh -6.
For O=C(C[C@H]1CC[C@H]2[C@@H](COC[C@@H](O)CN2Cc2ccccc2)O1)NCCCN1CCOCC1 the results were ARNT TACC3 PPI -8 and miR122 inh 3[16.7 µM].
For CC=Cc1ccc2n(c1=O)C[C@@H]1[C@@H](CO)[C@H](C(=O)NC3CCC3)[C@H]2N1S(=O)(=O)c1cn(C)cn1 (mixture of isomers) the results were ARNT TACC3 PPI 5.
Screening CCN(CC)C(=O)CSc1nnc(-c2ccccn2)n1-c1ccc(C)c(C)c1 returned SR-BI uptake up -19, SR-BI DiI inh 19, ARNT TACC3 PPI 52*, CAL PDZ FP-1 -10, miR122 inh 2 and ARNT Alpha ctr-1 -9%.
For O=C(N/N=C/c1ccc2nccnc2c1)c1ccc(Br)cc1 the results were miR122 inh 1.
COc1ccc(OCCn2cc(C=O)c3ccccc32)cc1 was read as SR-BI uptake up 0, SR-BI DiI inh 0, ARNT TACC3 PPI 6, CAL PDZ FP-1 2 and CAL PDZ FP-2 -2.
`COc1ccccc1OC(C)C(=O)N1CCc2ccccc21` (stereo not drawn) gave SR-BI uptake up 0, SR-BI DiI inh 0, ARNT TACC3 PPI -5, CAL PDZ FP-1 0 and CAL PDZ FP-2 -2.
`Cn1c(-c2ccc(F)cc2)cnc1NCc1ccc(F)cc1F` gave SR-BI uptake up 5, SR-BI DiI inh -5, ARNT TACC3 PPI 4, CAL PDZ FP-1 0, CAL PDZ FP-2 0 and miR122 inh 4.
O=C(C[C@@H]1CC[C@H]2[C@@H](COC[C@@H](O)CN2Cc2cc(F)cc(F)c2)O1)NCc1cccc(F)c1 was read as ARNT TACC3 PPI 1 and miR122 inh 1[16.7 µM].
Screening CO[C@H]1CN(C)C(=O)c2cc(NS(C)(=O)=O)ccc2OC[C@@H](C)N(CCC(F)(F)F)C[C@@H]1C returned ARNT TACC3 PPI -5 and miR122 inh -20[16.7 µM].
COCCN=c1scc(-c2ccco2)n1/N=C/c1ccc(O)c(O)c1O was read as SR-BI uptake up -66, SR-BI DiI inh 66, ARNT TACC3 PPI 55*, CAL PDZ FP-1 -2, CAL PDZ FP-2 -2, miR122 inh -6 and ARNT Alpha ctr-1 34µM*.
Screening C[C@@H](C(=O)Nc1nc(-c2ccccn2)cs1)N1C(=O)C2CCCCC2C1=O (stereo partly drawn) returned SR-BI uptake up -12, SR-BI DiI inh 12, ARNT TACC3 PPI 63*, CAL PDZ FP-1 -5, CAL PDZ FP-2 -2, miR122 inh -2 and ARNT Alpha ctr-1 21µM*.
Oc1ccc(CNC2CCc3ccccc32)c2cccnc12 (stereo not drawn) was read as ARNT Alpha ctr-1 3.2µM*.
`OCCN(Cc1cccnc1)Cc1ccccn1` gave SR-BI uptake up 4, SR-BI DiI inh -4, ARNT TACC3 PPI 70*, CAL PDZ FP-1 -1, CAL PDZ FP-2 -1 and ARNT Alpha ctr-1 15µM*.
For COc1cccc(C(=O)Nc2nc(-c3ccccc3)c(-c3ccccc3)o2)c1 the results were SR-BI uptake up -40, SR-BI DiI inh 40, ARNT TACC3 PPI 5, CAL PDZ FP-1 -3 and CAL PDZ FP-2 -1.
`C[C@@H]1CCCCO[C@H](CN(C)C(=O)Nc2ccc(F)cc2)[C@H](C)CN([C@@H](C)CO)C(=O)c2cc(NS(=O)(=O)c3ccccc3)ccc2O1` gave ARNT TACC3 PPI -13 and miR122 inh -2[16.7 µM].
COc1cccc(C(=O)Nc2ccc3c(c2)OC[C@@H](C)N(CC2CC2)C[C@@H](C)[C@H](OC)CN(C)C3=O)c1 was read as ARNT TACC3 PPI 0 and miR122 inh 8[16.7 µM].
c1ccc(-c2nnc(-c3ccccn3)nc2NCCc2ccccn2)cc1 was read as ARNT Alpha ctr-1 1.8µM*.
For Cc1ccccc1N=Nc1ccc(O)c2ncccc12 the results were SR-BI uptake up -11, SR-BI DiI inh 11, ARNT TACC3 PPI -5, CAL PDZ FP-1 1, CAL PDZ FP-2 -1 and miR122 inh 0.
O=C(Cc1cccs1)N/N=C/c1ccccc1 was read as SR-BI uptake up 26, SR-BI DiI inh -26, ARNT TACC3 PPI -4, CAL PDZ FP-2 -1 and miR122 inh -1.

High-throughput results as filed in PubChem.
